Rows were chosen to be rich in hits. Some 3.3% of all compounds tested hit in one or more screens of this group.
PRMT1 inh: inhibitors of human PRMT1. recombinant PRMT1, activity-based probe fluorescence polarization. inhibition, % at 2.79 µM. hit rate 1.3% among 370,000. AID 652257;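 active means inhibition above about 21% made by adding two undisclosed values, limit read from the data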
ABHD4 inh: inhibitors of mouse ABHD4; Q8VD66; purified mABHD4, FP-Rh probe fluorescence polarization; inhibition, % at 8.92 µM; hit rate 0.54% among 370,000;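 active means inhibition exceeding the mean over every tested compound plus 3 SD, cut at about 30% in these data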
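Test system: mABHD4 protein; Read-out basis: % inhibition; Incubation: 45 min + 60 min at 25 °C; Repeats: single replicate; Technique: fluorescence polarization with parallel and perpendicular emission, 525/598 nm; Compound: 8.92 µM, single dose; Benchmarks: full inhibition S159A mutant plus DMSO, zero as sample-well median.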
HTRA1 inhibitor: HTRA1 (human) protease inhibition | inhibition, % at 5.96 µM | Q92743 | recombinant HTRA1, FP-rhodamine activity-based probe, fluorescence polarization | hit rate 0.5% among 340,000; in the data active means inhibition above about 36%
SIAE inh: inhibitors of human sialic acid acetylesterase SIAE; SIAE FP-Rh probe binding, fluorescence polarization; inhibition, % at 9.66 µM; hit rate 0.69% among 370,000; AID 1053197;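 active means inhibition above a cutoff: mean of compounds within the control limits plus 3 SD of those, cut at about 17% in these data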
Target sequence (Q9HAT2 whole entry, looked up): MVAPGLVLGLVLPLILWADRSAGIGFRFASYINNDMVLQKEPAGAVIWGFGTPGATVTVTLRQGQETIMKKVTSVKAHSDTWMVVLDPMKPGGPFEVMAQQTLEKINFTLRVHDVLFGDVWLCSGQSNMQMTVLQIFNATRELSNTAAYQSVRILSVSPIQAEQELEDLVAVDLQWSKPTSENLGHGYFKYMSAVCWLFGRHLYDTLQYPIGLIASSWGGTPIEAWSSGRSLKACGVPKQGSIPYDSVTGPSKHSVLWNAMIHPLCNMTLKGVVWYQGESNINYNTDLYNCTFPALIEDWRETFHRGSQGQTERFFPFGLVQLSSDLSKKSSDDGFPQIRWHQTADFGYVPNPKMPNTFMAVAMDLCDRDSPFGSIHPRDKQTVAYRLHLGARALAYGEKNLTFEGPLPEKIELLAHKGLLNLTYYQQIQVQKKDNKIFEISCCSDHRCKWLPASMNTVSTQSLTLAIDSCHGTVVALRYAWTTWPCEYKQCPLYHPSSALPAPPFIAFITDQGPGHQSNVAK
rCAG binder: binds r(CAG) RNA repeats; r(CAG) RNA repeat, TO-PRO-1 dye displacement fluorescence; inhibition, % at 3 µM; hit rate 1.3% among 370,000; AID 651821;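 active means inhibition above the plate cutoff, the mean of all test compounds on that plate plus 3 SD, cut at about 35% in these data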;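 further: higher means more dye released from RNA so lower well fluorescence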
HTRA1 conf: confirmation of human HTRA1 inhibitors; recombinant HTRA1, FP-rhodamine activity-based probe, fluorescence polarization; inhibition, % at 5.96 µM; shares compounds with HTRA1 inhibitor; hit rate 66% among 1,600;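 active means mean inhibition over three repeats above a set limit taken from the earlier primary screen, cut at about 37% in these data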;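 further: inhibitors block probe binding so polarization drops and inhibition rises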
rCAG binder conf: r(CAG) RNA repeat binding, confirmation; TO-PRO-1 dye displacement fluorescence; shares compounds with rCAG binder; hit rate 70% among 4,300; AID 652065; inhibition, % at 3 µM;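 active means inhibition above a per-plate cutoff, the mean inhibition of sample wells plus 3 SD, cut at about 35% in these data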;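 further: loss of TO-PRO-1 fluorescence as compound displaces dye from 1x1 AA loop RNA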
DNA CAG counter: disrupts DNA CAG TO-PRO-1 complex, flagging rCAG hits. shares compounds with rCAG binder. d(CAG) DNA oligo TO-PRO-1 dye displacement, fluorescence. inhibition, % at 3 µM. hit rate 94% among 4,300. AID 652068;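 active means inhibition above its plate's cutoff, the mean test-well inhibition plus 3 SD, cut at about 4.8% in these data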;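 further: hits displace the dye from DNA and so lower well fluorescence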
Large screens that a line does not name were inactive (follow-up assays come after a bar, where shown).

Cc1cc(C)c2nc(NNC(=O)c3ccc(S(=O)(=O)N4CC(C)CC(C)C4)cc3)sc2c1 (stereo unspecified)	HTRA1 inhibitor 54, rCAG binder 43 | HTRA1 conf 61 | rCAG binder conf 49 | DNA CAG counter 24
O=C(NC(C(=O)N/N=C/c1ccccc1)c1n[nH]c(=O)c2ccccc12)c1ccccc1 (stereo unspecified)	none
Cc1nc(SCC(=O)N2CCN(C(=O)c3ccco3)CC2)c2c(C)c(C)sc2n1	none
Cc1ccc(-n2c(CCC(=O)O)ccc2-c2cccs2)cc1	none
CN(Cc1ccc2c(c1)CCCN2C)C(=O)[C@@H](Cc1ccccc1)NC(=O)[C@H]1O[C@@H](n2ccc(=O)[nH]c2=O)[C@H](O)[C@@H]1O	none (no result: HTRA1 inhibitor)
Cc1cc(C)cc(NC(=S)Nc2cccc3ccccc23)c1	none
CC(C)(C)OC(=O)N1CCC(C(=O)Nc2ccc(C(=O)NC3CC3)cc2)CC1	none
Cc1ccc(C2=NC(=O)/C(=C/c3cc(O)c(O)c(Br)c3)S2)cc1	PRMT1 inh 23, HTRA1 inhibitor 67, rCAG binder 84 | HTRA1 conf 71 | rCAG binder conf 86 | DNA CAG counter 52
Cc1[nH]n(-c2ccccc2)c(=O)c1N=Nc1ccccc1O	HTRA1 inhibitor 43, rCAG binder 40 | HTRA1 conf inactive | rCAG binder conf inactive | DNA CAG counter 13
O=C(NNc1nc2ccc(Cl)cc2s1)c1cc(-c2cccs2)nc2ccccc12	HTRA1 inhibitor 42, rCAG binder 55 | HTRA1 conf 56 | rCAG binder conf 50 | DNA CAG counter 25
COc1ccc(NC(=O)c2cc3ccccc3cc2O)cc1	HTRA1 inhibitor 39, rCAG binder 46 | HTRA1 conf inactive | rCAG binder conf 39 | DNA CAG counter 16
CC1(C(=O)Nc2ccccc2Br)CCN1C(=O)Cc1ccc(Cl)cc1Cl (stereo unspecified)	none (no result: HTRA1 inhibitor)
C[C@H](O)[C@@H]1C(=O)N2CCc3c([nH]c4cccc(-c5ccccc5)c34)[C@@H]2C[C@@H]1N(C)C(=O)C1CCCCC1	none (no result: HTRA1 inhibitor)
Cc1cc(C)nc(SCC(=O)c2ccc(F)cc2)n1	none
Cc1ccc2nc(NNC(=O)c3ccc(S(=O)(=O)N4CCc5ccccc5C4)cc3)sc2c1	HTRA1 inhibitor 49, rCAG binder 51 | HTRA1 conf inactive | rCAG binder conf 60 | DNA CAG counter 29
O=C1Nc2ccc(Br)cc2C12NNc1ccccc1O2 (stereo unspecified)	HTRA1 inhibitor 49, rCAG binder 61 | HTRA1 conf 62 | rCAG binder conf 58 | DNA CAG counter 48
O=C(O)/C(=C\c1cn(-c2ccccc2)nc1-c1cccnc1)NC(=O)c1ccccc1	none
COC(=O)C1=C(C)N(Cc2ccc(Br)cc2)C(=S)NC1c1cccc(Br)c1 (stereo unspecified)	none (no result: HTRA1 inhibitor)
CN1CCCN(C(=O)CN2C(=O)CC(C)(C)S(=O)(=O)c3ccccc32)CC1	none (no result: HTRA1 inhibitor)
O=C1CC(Nc2ccc(N3CCOCC3)cc2)C(=O)N1Cc1ccccc1 (stereo unspecified)	ABHD4 inh 49, HTRA1 inhibitor 49, SIAE inh 18, rCAG binder 35 | HTRA1 conf inactive | rCAG binder conf inactive | DNA CAG counter 6.9
COc1cccc(OCC(=O)O)c1	none
COC(=O)[C@]12C[C@H](CC(=O)N3CCSCC3)C(=O)N(Cc3ccc(Cl)cc3Cl)C1=C[C@H](COCc1ccccc1)O[C@@H]2C	none (no result: HTRA1 inhibitor)
O=C1N=C(N2CCCCC2)SC1=C1CCCCC1	none
O=C(OCC(=O)N1N=C(c2ccc(Cl)cc2)CC1c1ccco1)c1ccco1 (stereo unspecified)	none
C/C(=N\Nc1nc(-c2cc(C)ccc2C)cs1)c1cc2c(ccc3ccccc32)oc1=O	HTRA1 inhibitor 53, rCAG binder 47 | HTRA1 conf inactive | rCAG binder conf 45 | DNA CAG counter 23
CCCCCCCCN1CCS(=O)(=O)N(Cc2ccc(Cl)cc2)C(C(=O)OC)C1 (stereo unspecified)	none (no result: HTRA1 inhibitor)
O=c1oc2ccccc2c2oc3cc(O)c(O)cc3c12	ABHD4 inh 55, HTRA1 inhibitor 82, rCAG binder 41 | HTRA1 conf 77 | rCAG binder conf 53 | DNA CAG counter 28
O=c1[nH][nH]c2cc([N+](=O)[O-])ccc12	none
COc1cc(/C=C2\CC/C(=C\c3cc(OC)c(O)c(OC)c3)C2=O)cc(OC)c1O	PRMT1 inh 27, HTRA1 inhibitor 46, rCAG binder 36 | HTRA1 conf 55 | rCAG binder conf 40 | DNA CAG counter 15
Nc1[nH]c(=O)nc2snnc12	none
O=c1cc(-c2ccc(O)c(O)c2)oc2ccc3ccccc3c12	HTRA1 inhibitor 69, rCAG binder 41 | HTRA1 conf 70 | rCAG binder conf 59 | DNA CAG counter 28
CCOC(=O)N1CCC(=NNC(=O)c2cc3ccccc3cc2O)CC1	HTRA1 inhibitor 43, rCAG binder 37 | HTRA1 conf inactive | rCAG binder conf inactive | DNA CAG counter 11
C#CCN1CC(N(C)CCOC(=O)c2ccc([N+](=O)[O-])cc2)CS1(=O)=O (stereo unspecified)	none (no result: HTRA1 inhibitor)
Cc1cccc2sc(NNC(=O)c3ccc(S(=O)(=O)N4CC(C)CC(C)C4)cc3)nc12 (stereo unspecified)	HTRA1 inhibitor 60, rCAG binder 66 | HTRA1 conf 41 | rCAG binder conf 63 | DNA CAG counter 30
Cc1cccc(NC(=S)N/N=C/c2ccc([N+](=O)[O-])s2)c1	HTRA1 inhibitor 60, rCAG binder 36 | HTRA1 conf 67 | rCAG binder conf inactive | DNA CAG counter 11
COc1ccc(N=C2NC(=O)/C(=C\C=C\c3ccco3)S2)cc1	HTRA1 inhibitor 38, rCAG binder 44 | HTRA1 conf inactive | rCAG binder conf inactive | DNA CAG counter 17
COc1ccc(/C=N\NC(=O)c2cc(O)c(O)c(O)c2)cc1COc1ccc(C(=O)OCC(C)C)cc1	HTRA1 inhibitor 58, rCAG binder 50 | HTRA1 conf 55 | rCAG binder conf 56 | DNA CAG counter 35
COc1ccc(C)cc1Nc1nc(-c2c[nH]c3ccccc23)cs1	HTRA1 inhibitor 43, rCAG binder 37 | HTRA1 conf inactive | rCAG binder conf inactive | DNA CAG counter 12
Cc1nc2ccc(S(=O)(=O)NCC(=O)N(C)Cc3ccc(F)cc3)cc2s1	none (no result: HTRA1 inhibitor)
Cc1cc(C)c2nc(NNC(=O)c3ccc(S(=O)(=O)N4CCCC(C)C4)cc3)sc2c1 (stereo unspecified)	HTRA1 inhibitor 51, rCAG binder 47 | HTRA1 conf 54 | rCAG binder conf 52 | DNA CAG counter 23
Cc1ccc2[nH]c(=O)c(C3C(C#N)=C(N)Oc4c3ccc3cccnc43)cc2c1 (stereo unspecified)	HTRA1 inhibitor 73.1, SIAE inh 24.8 | HTRA1 conf inactive

Compound activity: PubChem BioAssay, The Scripps Research Institute Molecular Screening Center
